Consider 12 compounds from PubChem BioAssay.

Broadly, the viability is a read-out of living cells in per cent, often relative to untreated cells. One may read the inhibition as the relative decrease from the control value, in per cent.

The source made the active and inactive calls.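 How the source made its calls, unless noted: active means viability at or below 30% in both replicate assays; inconclusive means viability at or below 30% in just one of the two assays; inactive means the rest.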

A short description of assay [1]: reduced viability of SK-BR-3 breast cancer cells – cell-based, 24 h, human, pilot screen (AID 572;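 active means viability at or below 10% of carrier control in both of two separate runs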;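 further: compound exposure lasted between 18 and 24 h rather than exactly 24 h; 100% = carrier-treated control wells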). Particulars: SK-BR-3 viability, CellTiter-Glo luminescence, at 10 µM, stronger effect = lower value.
Assay [2] is described as follows: HUVEC growth inhibition – cell-based, human, primary screen (AID 575).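 Further: 100% = median of untreated cell wells with 0.1% DMSO on each plate.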 Particulars: HUVEC proliferation, CellTiter-Glo luminescence, 72 h; at 10 µM; stronger effect = lower value. In short, it runs like this:
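Test system: HUVEC primary cells. Quantity: 1250 endothelial cells in each well. Dosing: single-point 10 µM, DMSO 0.1% final. Incubation: 72 h treatment at 37 °C. Measured by: CTG luminescence. Control set: DMSO cell controls and MePR drug controls. Plate: collagen-coated 384-well format.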
Background: In ATP-based viability assays light output follows the ATP content of the culture.

The nature of assay [3]: H69AR cell proliferation blockers – human, duplicate replicates, primary screen (AID 580;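 active means viability at or under a set limit in both replicates, limit being median viability minus 3 SD, cut at about 48% in these data, passing the limit was not always enough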;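 further: 100% = mean luminescence of untreated wells and 0% = no signal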). Particulars: H69AR lung tumor cells viability, ATP luminescence, 72 h; at 10 µM; stronger effect = lower value.
Assay [4] is described as follows: MRP1 drug-resistance reversers in H69AR cells – cell-based, doxorubicin co-treatment, pilot screen (AID 601;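 active means viability loss from added drug above about 55%, and viability with drug at most 40%, in both replicates, limit read from the data, passing the limit was not always enough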). The following applies: CellTiter-Glo, 72 h, at 10 µM; for differential viability (reversal): stronger effect = higher value.
Assay [5] is described as follows: yeast transport mutant growth inhibition pilot in 384-well plates, post-Golgi transport modulator project (AID 636; in the data active means inhibition above about 31%). Particulars: absorbance 615 nm, about 18 h, stronger effect = higher value.
A short description of assay [6]: growth suppression of yeast trafficking mutant, preliminary HTS, modulators of trafficking downstream of Golgi apparatus project, 1536-format plate, OD 615 nm (AID 637; in the data active means inhibition above about 30%). Particulars: yeast transport mutant growth, absorbance 615 nm, 18 h; stronger effect = higher value.
Where [7] appears, read: H69AR cells + 2 uM doxorubicin, measured here: viability with 2 uM doxorubicin, stronger effect = lower value.
The mark [8] stands for this setting: H69AR cells, compound alone cytotoxicity.

As to `Cc1nc2ccc(S(=O)(=O)NCC(=O)N(C)Cc3ccco3)cc2s1`, the viability in assay [1] is 109% (inactive); in assay [2] it was 95.6% (inactive); in assay [3] it was 91.6% (inactive); in assay [4] (setting [7]) it was 82.3%; in assay [4] (setting [8]), 91.6%. Moreover, in assay [4] (H69AR cells + 2 uM doxorubicin), the differential viability (reversal) is 9.31% (inactive). Also, the inhibition in assay [5] was -0.91% (inactive); in assay [6], 3.93% (inactive).

Take `Cc1cc(C)n(CC(=O)NC2CCCCC2)n1`: the viability in assay [1] was 113% (inactive); in assay [2], 114% (inactive); in assay [3] it was 98% (inactive); in assay [4] (setting [7]), 85.3%; in assay [4] (setting [8]), 98%. Besides, the differential viability (reversal) in assay [4] (H69AR cells + 2 uM doxorubicin) is 12.7% (inactive). For the same compound, the inhibition in assay [5] is -8.49% (inactive); in assay [6], 0.32% (inactive).

On to `Cn1c(=O)cc(OCCCC(=O)N2CCCCC2)c2ccccc21`, for which the viability in assay [1] is 98% (inactive); in assay [2], 87.5% (inactive); in assay [3] it was 91.5% (inactive); in assay [4] (setting [7]), 79.5%; in assay [4] (setting [8]), 91.5%. In assay [4] (H69AR cells + 2 uM doxorubicin), the differential viability (reversal) was 12% (inactive). For the same compound, the inhibition in assay [5] is -1.82% (inactive); in assay [6], 0.98% (inactive).

As for `c1ccc(CSc2nnc(-c3cccs3)n2Cc2ccco2)cc1`, the viability is 86% (inactive) in assay [1]; 90.3% (inactive) in assay [2]; 83.2% (inactive) in assay [3]; 83.4% in assay [4] (setting [7]); 83.2% in assay [4] (setting [8]). The differential viability (reversal) in assay [4] (H69AR cells + 2 uM doxorubicin) was -0.12% (inactive). The inhibition in assay [5] was 1.37% (inactive); in assay [6], -0.65% (inactive).

In the case of `O=C1CCc2cc(OCCCCc3nnnn3C3CCCCC3)ccc2N1`, the viability in assay [1] was 98% (inactive); in assay [2], 78.6% (inactive); in assay [3] it was 101% (inactive); in assay [4] (setting [7]), 88.2%; in assay [4] (setting [8]), 101%. The differential viability (reversal) in assay [4] (H69AR cells + 2 uM doxorubicin) is 13% (inactive). Moreover, the inhibition is 1.82% (inactive) in assay [5] and -4% (inactive) in assay [6].

Consider `O=C1c2ccccc2NC(c2cccc(F)c2)N1Cc1ccco1` (stereo unspecified), for which the viability in assay [1] was 53% (inactive); in assay [2] it was 103% (inactive); in assay [3] it was 92% (inactive); in assay [4] (setting [7]) it was 87.3%; in assay [4] (setting [8]), 92%. Besides, the differential viability (reversal) in assay [4] (H69AR cells + 2 uM doxorubicin) is 4.72% (inactive). Moreover, the inhibition in assay [5] is -6.85% (inactive); in assay [6], -1.64% (inactive).

Take `O=c1c2ccccc2c(/C=N/n2cnnc2)c(O)n1-c1ccccc1`: the viability in assay [1] was 84% (inactive); in assay [2], 103% (inactive); in assay [3], 100% (inactive); in assay [4] (setting [7]), 83.9%; in assay [4] (setting [8]), 100%. For the same compound, in assay [4] (H69AR cells + 2 uM doxorubicin), the differential viability (reversal) was 16.3% (inactive). Besides, the results for the inhibition in assay [5] and in assay [6] were -7.7% (inactive) and -3.09% (inactive), respectively.

On to `Cc1cccc(C)c1OCC(=O)Nc1cccc(NC(=O)c2ccco2)c1`, for which the viability was 97% (inactive) in assay [1]; 71.2% (inactive) in assay [2]; 84.6% (inactive) in assay [3]; 83.1% in assay [4] (setting [7]); 84.6% in assay [4] (setting [8]). Moreover, in assay [4] (H69AR cells + 2 uM doxorubicin), the differential viability (reversal) is 1.53% (inactive). Moreover, the inhibition in assay [5] was -3.29% (inactive); in assay [6] it was -0.16% (inactive).

On to `COCCN(Cc1cc2cccc(C)c2[nH]c1=O)C(=O)c1ccccc1`, for which the viability in assay [1] was 95% (inactive); in assay [2], 118% (inactive); in assay [3], 102% (inactive); in assay [4] (setting [7]) it was 94.1%; in assay [4] (setting [8]) it was 102%. Further, in assay [4] (H69AR cells + 2 uM doxorubicin), the differential viability (reversal) is 7.6% (inactive). In addition, the inhibition in assay [5] is -0.95% (inactive); in assay [6] it was 1.09% (inactive).

As to `Cc1ccc(-c2nnc(N3CCN(C(=O)CN4C(=O)c5ccccc5C4=O)CC3)c3ccccc23)cc1`, the viability in assay [1] was 84% (inactive); in assay [2], 73% (inactive); in assay [3] it was 94% (inactive); in assay [4] (setting [7]), 94.3%; in assay [4] (setting [8]) it was 94%. For the same compound, the differential viability (reversal) in assay [4] (H69AR cells + 2 uM doxorubicin) was -0.335% (inactive). Further, the inhibition in assay [5] is -1.23% (inactive); in assay [6] it was -4.03% (inactive).

In the case of `O=C1[C@@H]2C(c3ccccc3Cl)=NO[C@@H]2C(=O)N1Cc1ccccc1`, the viability was 96% (inactive) in assay [1]; 116% (inactive) in assay [2]; 104% (inactive) in assay [3]; 100% in assay [4] (setting [7]); 104% in assay [4] (setting [8]). Also, in assay [4] (H69AR cells + 2 uM doxorubicin), the differential viability (reversal) is 4.24% (inactive). For the same compound, the inhibition in assay [5] is -6.76% (inactive); in assay [6], 3.09% (inactive).

`COC(=O)Cc1cc(=O)n(-c2ccccc2)[nH]1`: the viability in assay [1] was 95% (inactive); in assay [2], 91.2% (inactive); in assay [3] it was 87.9% (inactive); in assay [4] (setting [7]) it was 88.4%; in assay [4] (setting [8]) it was 87.9%. The differential viability (reversal) in assay [4] (H69AR cells + 2 uM doxorubicin) was -0.48% (inactive). Besides, the results for the inhibition in assay [5] and in assay [6] were -9.45% (inactive) and 0.73% (inactive), respectively.
